This note sets out measurements from ChEMBL document CHEMBL1949558, “Hypoxylonols C-F, benzo[j]fluoranthenes from Hypoxylon truncatum” (J Nat Prod, 2012).

The structures appear in SMILES notation.

A word on the IC50: it is the concentration that inhibits the measured activity by half.

One assay has as its system HUVEC. Briefly: Antiangiogenic activity in HUVEC assessed as inhibition of cell proliferation after 72 hrs by MTT assay. It counts as functional, cell-based. To be noted: Homo sapiens. Put shortly: (§1)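 Cells were purchased and seeded at 3000/well on collagen-coated plates for 3 h at 37 °C, 5% CO2: HUVECs in EGM-2, HUAECs in EGM-2MV. The medium was then swapped to 1% FBS-EBM-2 for 21 h. VEGF (1 nM) and samples were added for 72 h. Proliferation was read with WST-8 at 450 nm, and inhibition was expressed as IC50.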
(Formazan colour is commonly taken as a measure of viable cells.)

Assay [1] can be described thus: Antiangiogenic activity in HUAEC assessed as inhibition of cell proliferation after 72 hrs by MTT assay. It counts as functional. The following applies: Homo sapiens. Put shortly:
as §1

For `CO[C@H]1C[C@H](O)C2=C3c4cccc(O)c4C(=O)C[C@@H]3c3ccc(O)c1c32` [HYPOXYLONOL B], the IC50 (with HUVEC; in assay [1]) was 24 µM each time.

For the molecule `CCO[C@@H]1C[C@H](O)C2=C3c4cccc(O)c4C(=O)C[C@@H]3c3ccc(O)c1c32` [HYPOXYLONOL D], the IC50 in the assay with HUVEC was 6.9 µM; in assay [1] it was 6.1 µM.

Regarding `O=C1C[C@H]2C(=C3c4c2ccc(O)c4[C@@H](O)C[C@@H]3O)c2cccc(O)c21` [HYPOXYLONOL C], the values for the IC50 (with HUVEC; in assay [1]) were 21 µM and 16 µM, respectively.

`CCO[C@H]1C[C@H](O)C2=C3c4cccc(O)c4C(=O)C[C@@H]3c3ccc(O)c1c32` [HYPOXYLONOL A]: the figures for the IC50 (with HUVEC; in assay [1]) were 15 µM and 16 µM, respectively.

`CO[C@@H]1C[C@H](O)C2=C3c4cccc(O)c4C(=O)C[C@@H]3c3ccc(O)c1c32` [HYPOXYLONOL E]: the IC50 with HUVEC came to 7.4 µM; in assay [1], 4.1 µM.

As to `O=C1C[C@H]2C(=C3c4c2ccc(O)c4[C@H](O)C[C@@H]3O)c2cccc(O)c21` [HYPOXYLONOL F], the IC50 came out at 17 µM in the assay with HUVEC and 14 µM in assay [1].
